Data reported in publication PMC9420430 (Current Research in Immunology, 2022).
Where two headings read alike, the source gives them in different places.

Experiments:
HLA-A*02:01 [1] = molecular target: T1, HLA-A*02:01 (Homo sapiens, UniProt P04439, D140Y/D185E/D98H/E176V/E277Q/G131W/G231S/I119V/I121R/I166T/I218V/L300P/L318F/N151K/N90K/P208A/P217A/Q86G/Q94H/R138H/R169H/T345S); type: binding; conditions: for peptide exchange (in words): NA9 for NV9-FITC on A2, 25 °C
A2/NA9 = experiment: Thermal stability by nanoscale differential scanning fluorimetry, A2/NA9; design: species or system human; conditions: for destabilization of A2 complex (in words): ethanediol, 20% DMSO, Table S5
Outline: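 Refolded, SEC-purified HLA-A2/peptide complex, 4 µM in citrate-phosphate buffer pH 7.6 (187.3 mM Na₂HPO₄, 6.35 mM citric acid). Mixed 1:1 with solvent or dipeptide at 2x test concentration in the same buffer, giving 2 µM complex. nanoDSF in capillaries: ex 280 nm, em 330 and 350 nm, ramp 1.0 °C/min from 15 or 20 °C to 80 °C.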

HLA-A*02:01 [2] = molecular target: T1, HLA-A*02:01; type: binding
HLA-A*24:02 = HLA-A*24:02 (Homo sapiens, UniProt P04439, D101N/D140Y/D185E/E176V/E190D/F33S/G103R/G107R/I119L/I121M/I306V/K335N/L105A/L180Q/L300P/N151K/N90K/Q86E/Q94H/R106L/R138H/R89G/T104I/T345S/V100E/W191G/Y123F); type: binding; conditions: pre-bound TLn9, ethanol vs 10 mM GF, 25 °C
Outline: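 Complex (300 nM final) preincubated 15 min with the test compound or 10 mM dipeptide in 50 mM HEPES, 150 mM NaCl, pH 7.5. FITC-labeled incoming peptide added at 100 nM final. Exchange followed in real time by fluorescence anisotropy (ex 494 nm, em 517 nm) at 25 °C.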

HLA-B*07:02 = HLA-B*07:02 (Homo sapiens, UniProt P01889); type: binding; conditions: pre-bound APGIRDHESA
H-2K^b = H-2K^b (Mus musculus, UniProt P01901); type: binding, murine; conditions: pre-bound FAPGNYPAL
β2m = experiment: Thermal stability by nanoscale differential scanning fluorimetry, β2m; design: species or system human
A2/IV9 = experiment: Thermal stability by nanoscale differential scanning fluorimetry, A2/IV9; design: species or system human; conditions: no reagent
[3] = molecular target: disulfide-stabilized HLA-A*02:01 (Y84C/A139C) (Homo sapiens, UniProt P04439, D140Y/D185E/D98H/E176V/E277Q/G131W/G231S/I119V/I121R/I166T/I218V/L300P/L318F/N151K/N90K/P208A/P217A/Q86G/Q94H/R138H/R169H/T345S/A163C/Y108C); type: binding
[4] = molecular target: disulfide-stabilized HLA-A*02:01 (Y84C/A139C) / beta-2 microglobulin, peptide-free (human); experiment: fluorescence polarisation
A2/NV9 = experiment: Thermal stability by nanoscale differential scanning fluorimetry, A2/NV9; design: species or system human; conditions: no reagent

## CCCO [1-propanol]
HLA-A*02:01 [1]
  peptide exchange (in words): ineffective

## CCC(C)O (stereo not shown) [2-butanol]
HLA-A*02:01 [1]
  peptide exchange (in words): ineffective

## C[S+](C)[O-] [DMSO, Dimethylsulfoxide]
A2/NA9
  destabilization of A2 complex (in words): destabilizes to an extent similar to 10% ethanol

## OCCO [EDO, 1,2-Ethanediol]
HLA-A*02:01 [1]
  peptide exchange (in words): enhanced exchange only to a minor extent
A2/NA9
  destabilization of A2 complex (in words): destabilizes A2 only slightly

## CCO [EtOH, Ethanol]
HLA-A*02:01 [1]; 20% ethanol, 25, 32, 37 °C, less A2 available to bind the incoming peptide
  lower endpoint anisotropy with temperature increase (in words): especially dramatic
HLA-A*02:01 [1]
  peptide exchange (in words): 10% ethanol showed an acceleration similar to the dipeptide
HLA-A*02:01 [2]
  peptide exchange (in words): considerably less than that of 10 mM GM
HLA-A*24:02
  peptide exchange (in words): dramatically superior to the dipeptide
HLA-B*07:02
  peptide exchange (in words): also catalyzes exchange
H-2K^b
  peptide exchange (in words): also catalyzes exchange
A2/NA9; A2/NA9, 20% ethanol vs no reagent
  ΔTm: −16.7 °C
β2m; 20% solvent, β2m alone, citrate-phosphate buffer pH 7.6, 1.0 °C/min
  Tm: 45 °C
β2m; β2m, 20% solvent vs no reagent
  ΔTm: −20.5 °C

## CO [MeOH, Methanol]
HLA-A*02:01 [1]
  peptide exchange (in words): 20% methanol was only slightly slower

## ILKEPVHGV [IV9]
A2/IV9
  Tm of complex compared to β2m alone (in words): not significantly different from those of β2m alone

## NLVPKTAMRAVATA [NA9-TAM]
[3]
  acceleration of dissociation by 20% ethanol: about six-fold

## NLVPK_(TAMRA)VATA (peptide)
[4]
  fold acceleration of dissociation by 20% ethanol (against no ethanol): 6 fold

## NLVPMVATV [NV9]
A2/NV9
  Tm of complex compared to β2m alone (in words): not significantly different from those of β2m alone
